Values after ≈ are worked out from the molar mass of the structure shown. Active and inactive are the calls of the source. The calls are words filed in the database; no cut-off is given here.
Legend:
[1] = system: Pseudomonas aeruginosa; assay: Antimicrobial activity against oprD-deficient Pseudomonas aeruginosa PAO1 in hollow fiber system based pharmacokinetic-pharmacodynamic model assessed as reduction in bacterial count at 1 g administered at 4 hrs infusion regimen by time-kill assay; assay type: functional
Outline: (§1)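 Hollow-fiber PK/PD model at 35°C, humidified. 15 ml late-log Mueller-Hinton II culture (circa 1 × 10^8 CFU/ml) per cartridge. Drug injected into the central reservoir by 0.5–4 h infusion every 6 or 8 h, run for 10 days. Samples taken at 0, 0.17, 1, 2, 3, 4, 6, 8 and 10 days, centrifuged and resuspended in saline to limit carryover. Counted on drug-free Mueller-Hinton II agar after 24 h at 35°C. Cell kill taken from counts at 24 h of exposure.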

[2] = system: Pseudomonas aeruginosa; assay: Antimicrobial activity against Pseudomonas aeruginosa PAO1 expressing derepressed chromosomal AmpC mutant by broth macrodilution method; assay type: functional
[3] = system: Pseudomonas aeruginosa; assay: Antimicrobial activity against wild type Pseudomonas aeruginosa PAO1 in hollow fiber system based pharmacokinetic-pharmacodynamic model assessed as reduction in bacterial count at 500 mg administered at 1 hr infusion regimen every 8 hrs by time-kill assay; assay type: functional; outline: as §1
[4] = system: Pseudomonas aeruginosa; assay: Antimicrobial activity against wild type Pseudomonas aeruginosa PAO1 in hollow fiber system based pharmacokinetic-pharmacodynamic model assessed as reduction in bacterial count at 1 g administered at 4 hrs infusion regimen every 8 hrs by time-kill assay; assay type: functional; outline: as §1
[5] = system: Pseudomonas aeruginosa; assay: Antimicrobial activity against oprD-deficient Pseudomonas aeruginosa PAO1 in hollow fiber system based pharmacokinetic-pharmacodynamic model assessed as reduction in bacterial count at 500 mg administered at 1 hr infusion regimen every 8 hrs by time-kill assay; assay type: functional; outline: as §1
[6] = system: Pseudomonas aeruginosa; assay: Antimicrobial activity against oprD-deficient Pseudomonas aeruginosa PAO1 by broth macrodilution method; assay type: functional
[7] = system: Pseudomonas aeruginosa; assay: Antimicrobial activity against oprD-deficient Pseudomonas aeruginosa PAO1 in hollow fiber system based pharmacokinetic-pharmacodynamic model assessed as reduction in bacterial count at 1 g administered at 1 hr infusion regimen every 8 hrs by time-kill assay; assay type: functional; outline: as §1
[8] = system: Pseudomonas aeruginosa; assay: Antimicrobial activity against oprD-deficient Pseudomonas aeruginosa PAO1 in hollow fiber system based pharmacokinetic-pharmacodynamic model assessed as reduction in bacterial count at 1 g administered at 4 hrs infusion regimen every 8 hrs by time-kill assay; assay type: functional, organism-based; outline: as §1
[9] = system: Pseudomonas aeruginosa; assay: Antimicrobial activity against wild type Pseudomonas aeruginosa PAO1 in hollow fiber system based pharmacokinetic-pharmacodynamic model assessed as reduction in bacterial count at 500 mg administered at 4 hrs infusion regimen every 8 hrs by time-kill assay; assay type: functional; outline: as §1
[10] = system: Pseudomonas aeruginosa; assay: Antimicrobial activity against wild type Pseudomonas aeruginosa PAO1 by broth macrodilution method; assay type: functional

SMILES | log10CFU/ml [1] | MIC [2] [µg/mL] | log10CFU/ml [3] | log10CFU/ml [4] | log10CFU/ml [5] | MIC [6] [µg/mL] | log10CFU/ml [7] | Activity [8] | log10CFU/ml [9] | MIC [10] [µg/mL]
C[C@@H](O)[C@H]1C(=O)N2C(C(=O)O)=C(S[C@@H]3CN[C@H](CNS(N)(=O)=O)C3)[C@H](C)[C@H]12 [DORIPENEM] | 4.24 | 2 (≈ 4.76 µM) | 3.71 | 5.4 | 3.12 | 2 (≈ 4.76 µM) | 3.47 | Active | 4.07 | 1 (≈ 2.38 µM)
C[C@@H](O)[C@H]1C(=O)N2C(C(=O)O)=C(SCCNC=N)C[C@H]12 [IMIPENEM ANHYDROUS] |  | 2 (≈ 6.68 µM) |  |  |  | 16 (≈ 53.4 µM) |  |  |  | 2 (≈ 6.68 µM)
